Experimental data from ChEMBL document CHEMBL1147450, “N2-benzyl-N1-(1-(1-naphthyl)ethyl)-3-phenylpropane-1,2-diamines and conformationally restrained indole analogues: development of calindol as a new calcimimetic acting at the calcium sensing receptor” (Bioorg Med Chem Lett, 2004).

Assays:
Assay type in all cases: functional, cell-based
[1] = target: T1, Extracellular calcium-sensing receptor (Rattus norvegicus) (UniProt P48442); assay: Maximal stimulation of [3H]-inositol phosphates production in CHO cells expressing rat Calcium sensing receptor (CaSR) at 10 mM [Ca2+]
T1 sequence (whole entry): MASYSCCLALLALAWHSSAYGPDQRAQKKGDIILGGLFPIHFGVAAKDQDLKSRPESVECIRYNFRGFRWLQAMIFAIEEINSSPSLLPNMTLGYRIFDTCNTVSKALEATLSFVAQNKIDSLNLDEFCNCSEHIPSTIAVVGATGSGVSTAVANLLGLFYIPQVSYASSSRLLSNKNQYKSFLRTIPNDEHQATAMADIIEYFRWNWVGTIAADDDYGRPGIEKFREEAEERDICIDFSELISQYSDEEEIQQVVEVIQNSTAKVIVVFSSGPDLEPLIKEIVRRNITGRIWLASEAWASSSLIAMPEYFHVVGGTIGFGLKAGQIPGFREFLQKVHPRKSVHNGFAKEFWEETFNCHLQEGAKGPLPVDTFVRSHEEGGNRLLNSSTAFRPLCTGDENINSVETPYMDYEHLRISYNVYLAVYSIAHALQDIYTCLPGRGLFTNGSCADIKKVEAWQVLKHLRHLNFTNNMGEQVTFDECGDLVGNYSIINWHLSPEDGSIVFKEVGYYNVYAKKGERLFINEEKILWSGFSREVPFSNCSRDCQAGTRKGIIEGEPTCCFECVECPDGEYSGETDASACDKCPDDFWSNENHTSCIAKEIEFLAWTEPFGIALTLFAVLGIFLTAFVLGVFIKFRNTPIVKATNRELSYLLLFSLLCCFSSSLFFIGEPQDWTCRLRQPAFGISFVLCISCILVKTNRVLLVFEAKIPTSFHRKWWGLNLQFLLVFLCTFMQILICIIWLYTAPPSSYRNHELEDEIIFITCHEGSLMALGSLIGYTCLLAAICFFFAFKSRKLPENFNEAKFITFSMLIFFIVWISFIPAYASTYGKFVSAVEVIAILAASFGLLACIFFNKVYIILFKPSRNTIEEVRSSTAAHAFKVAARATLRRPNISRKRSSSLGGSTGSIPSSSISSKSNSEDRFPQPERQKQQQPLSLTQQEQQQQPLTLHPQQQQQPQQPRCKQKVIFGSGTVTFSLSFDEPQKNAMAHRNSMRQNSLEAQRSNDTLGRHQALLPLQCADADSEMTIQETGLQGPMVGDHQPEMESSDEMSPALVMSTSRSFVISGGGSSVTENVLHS
In short: (§1)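 CHO cells stably transfected with rat brain CaSR, grown in basal Ham's F-12 (0.3 mM Ca2+, 0.6 mM Mg2+), prelabelled overnight with 0.5 µCi/mL myo-[3H]inositol. Drugs were made as 10 mM ethanol stocks, diluted in basal medium, and incubated at 37 °C with 2 mM extracellular Ca2+. Read-out is [3H]IP accumulation as % of the 10 mM Ca2+ maximal response. Two to five independent experiments in triplicate, mean ± SEM.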

[2] = target: T2, Extracellular calcium-sensing receptor (Rattus norvegicus, UniProt P48442); assay: Ability to stimulate [3H]inositol phosphates accumulation in CHO cells expressing rat Calcium sensing receptor (CaSR) at 2 mM [Ca2+]; in short: as §1
T2 sequence (P48442 whole entry): T1 sequence (whole entry)

[3] = target: T3, Extracellular calcium-sensing receptor (Homo sapiens, UniProt P41180); assay: Ability to stimulate [3H]inositol phosphates accumulation in HEK293 cells expressing the human calcium sensing receptor (CaSR) at 2 mM [Ca2+]
T3 sequence (P41180 whole entry): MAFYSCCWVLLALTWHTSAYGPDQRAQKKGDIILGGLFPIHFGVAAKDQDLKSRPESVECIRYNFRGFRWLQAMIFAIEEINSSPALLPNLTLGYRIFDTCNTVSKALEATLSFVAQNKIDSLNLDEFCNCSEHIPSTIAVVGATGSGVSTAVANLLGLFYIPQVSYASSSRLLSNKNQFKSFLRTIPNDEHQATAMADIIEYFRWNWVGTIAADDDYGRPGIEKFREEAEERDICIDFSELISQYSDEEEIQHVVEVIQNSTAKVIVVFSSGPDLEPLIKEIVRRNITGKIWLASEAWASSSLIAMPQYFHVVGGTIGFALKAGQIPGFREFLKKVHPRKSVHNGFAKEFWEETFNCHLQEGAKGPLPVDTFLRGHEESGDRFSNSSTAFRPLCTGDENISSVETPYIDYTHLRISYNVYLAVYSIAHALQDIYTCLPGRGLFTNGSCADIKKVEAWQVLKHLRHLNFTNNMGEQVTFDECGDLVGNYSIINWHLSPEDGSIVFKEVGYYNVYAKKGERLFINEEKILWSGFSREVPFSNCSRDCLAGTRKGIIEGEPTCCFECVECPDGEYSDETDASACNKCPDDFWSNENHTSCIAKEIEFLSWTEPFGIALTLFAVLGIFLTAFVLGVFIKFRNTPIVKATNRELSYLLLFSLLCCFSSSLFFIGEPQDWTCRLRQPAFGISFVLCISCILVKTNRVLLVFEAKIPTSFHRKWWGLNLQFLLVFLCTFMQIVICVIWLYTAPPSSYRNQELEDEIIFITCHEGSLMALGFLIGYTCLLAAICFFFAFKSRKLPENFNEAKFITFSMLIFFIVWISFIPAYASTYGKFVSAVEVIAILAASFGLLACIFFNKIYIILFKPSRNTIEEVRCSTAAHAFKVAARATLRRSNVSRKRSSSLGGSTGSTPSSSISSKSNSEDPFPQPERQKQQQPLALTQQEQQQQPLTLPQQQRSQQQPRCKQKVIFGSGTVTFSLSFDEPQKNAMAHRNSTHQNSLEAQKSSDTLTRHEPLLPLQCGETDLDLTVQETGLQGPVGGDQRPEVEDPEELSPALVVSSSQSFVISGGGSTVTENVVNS
In short: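 HEK293 cells transiently expressing human CaSR, prelabelled with myo-[3H]inositol. Increasing drug concentrations were applied in the presence of 2 mM extracellular Ca2+. [3H]IP accumulation is expressed as % of the 10 mM Ca2+ response, and EC50 and maximal stimulation come from the dose-response curve. Three to five independent experiments in triplicate.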

| Structure (SMILES) | Accumulation [1] | EC50 [2] | EC50 [3] |
| --- | --- | --- | --- |
| CC(NCc1cc2ccccc2n1C)c1cccc2ccccc12 (centres undefined) | 79% |  |  |
| CC(NC(=O)c1cc2ccccc2[nH]1)c1cccc2ccccc12 (centres undefined) | 2% |  |  |
| COc1cc2cc(CNC(C)c3cccc4ccccc34)[nH]c2cc1OC (centres undefined) | 34% |  |  |
| COc1ccc2[nH]c(CNC(C)c3cccc4ccccc34)cc2c1 (centres undefined) | 55% |  |  |
| COc1ccc(CNC(CNC(C)c2cccc3ccccc23)Cc2ccccc2)cc1OC (centres undefined) | 74% |  |  |
| CC(NCC(Cc1ccccc1)NCc1ccc(F)cc1)c1cccc2ccccc12 (centres undefined) | 95% |  |  |
| COc1ccc(CNC(CNC(C)c2cccc3ccccc23)Cc2ccccc2)cc1 (centres undefined) | 80% |  |  |
| CC(NCC(Cc1ccccc1)NCc1ccccc1Cl)c1cccc2ccccc12 (centres undefined) | 98% |  |  |
| CC(NCC(Cc1ccccc1)NCc1cccc(Cl)c1)c1cccc2ccccc12 (centres undefined) | 78% |  |  |

The remaining lines, values ahead:

| Accumulation [1] | EC50 [2] | EC50 [3] | Structure (SMILES) |
| --- | --- | --- | --- |
| 103% | 1.3 µM |  | CC(NCc1cc2ccccc2[nH]1)c1cccc2ccccc12 (racemic) |
| 60% |  |  | CC(NCc1cc2cc(Cl)ccc2[nH]1)c1cccc2ccccc12 (centres undefined) |
| 87% |  |  | CC(NCc1cc2cc(F)ccc2[nH]1)c1cccc2ccccc12 (centres undefined) |
| 80% |  |  | CC(NCC(Cc1ccccc1)NCc1ccccc1)c1cccc2ccccc12 (centres undefined) |
| 117% | 1 µM | 0.31 µM | C[C@@H](NCc1cc2ccccc2[nH]1)c1cccc2ccccc12 |
| 32% |  |  | C[C@H](NCc1cc2ccccc2[nH]1)c1cccc2ccccc12 |
| 54% |  |  | COc1ccc(S(=O)(=O)n2c(CNC(C)c3cccc4ccccc34)cc3ccccc32)cc1OC (centres undefined) |
